Laboratory results from ChEMBL document CHEMBL1641497, “A potent and selective indole N-type calcium channel (Ca(v)2.2) blocker for the treatment of pain” (Bioorg Med Chem Lett, 2011).

Columns and labels:
[1] = biological target: Cav1.2 (voltage-dependent L-type calcium channel subunit alpha-1C) (Homo sapiens, UniProt Q13936); experiment: Blockade of Cav1.2 channel at 10 uM by fluorescent calcium-influx assay
In short: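 Cav1.2 (L-type) channel block measured with a fluorescent calcium-influx FLIPR assay. Results are reported as % inhibition at 10 μM test concentration.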

[2] = biological target: T1, Nuclear receptor subfamily 1 group I member 2 (Homo sapiens, UniProt O75469); experiment: Activity at PXR by induction assay
T1 sequence (O75469 whole entry): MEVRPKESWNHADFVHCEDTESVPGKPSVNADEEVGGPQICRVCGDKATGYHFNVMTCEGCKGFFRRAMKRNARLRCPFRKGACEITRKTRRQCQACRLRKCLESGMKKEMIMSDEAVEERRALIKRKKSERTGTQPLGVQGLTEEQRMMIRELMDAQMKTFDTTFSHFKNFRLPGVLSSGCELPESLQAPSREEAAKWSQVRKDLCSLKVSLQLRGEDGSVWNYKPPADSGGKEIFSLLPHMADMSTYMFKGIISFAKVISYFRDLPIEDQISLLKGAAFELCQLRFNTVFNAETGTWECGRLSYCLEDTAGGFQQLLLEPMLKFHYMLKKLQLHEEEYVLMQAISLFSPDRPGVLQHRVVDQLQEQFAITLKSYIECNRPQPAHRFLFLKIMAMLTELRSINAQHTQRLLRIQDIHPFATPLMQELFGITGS

Rattus norvegicus = experiment: Dose normalized AUC in rat at 1 mg/kg, iv and 3 mg/kg, po; format: ADME, organism-based; details: in vivo
In short: (§1)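 Rat PK with 1.0 mg/kg IV and 3.0 mg/kg PO doses, based on plasma analysis. Parameters: Cmax, dose-normalized AUC (μM h kg/mg), plasma clearance (mL/min/kg), Vdss (L/kg), T1/2 (h) and oral bioavailability (%).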

[3] = Metabolic stability in human liver microsomes assessed as compound remaining after 60 mins; format: ADME, Microsome; details: read-out: Stability
In short: (§2)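 Compounds incubated with human or rat liver microsomes for 60 min. Read-out is the percent of parent compound remaining.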

[4] = Metabolic stability in rat liver microsomes assessed as compound remaining after 60 mins; format: ADME, Microsome; details: read-out: Stability; in short: as §2
[5] = Half life in rat at 1 mg/kg, iv and 3 mg/kg, po; format: ADME, organism-based; details: in vivo; in short: as §1
[6] = Plasma clearance in rat at 1 mg/kg, iv and 3 mg/kg, po; format: ADME, organism-based; in short: as §1
[7] = Oral bioavailability in rat at 3 mg/kg; format: ADME, organism-based; details: in vivo; in short: as §1
[8] = biological target: Nav1.5 (sodium channel protein type 5 subunit alpha) (Homo sapiens, UniProt Q14524); experiment: Blockade of Nav1.5 channel at 10 uM by fluorescent […] assay
[9] = biological target: T2, Voltage-dependent N-type calcium channel subunit alpha-1B (Homo sapiens, UniProt Q00975); experiment: Blockade of Cav2.2 channel by fluorescent calcium-influx assay
In short: (§3)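 […] Cav2.2 channel block measured in vitro with a fluorescent calcium-influx (FLIPR) assay. Results are reported as % inhibition at 10 μM, with an IC50 (μM) for selected compounds.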
Target sequence in this assay (Q00975 whole entry): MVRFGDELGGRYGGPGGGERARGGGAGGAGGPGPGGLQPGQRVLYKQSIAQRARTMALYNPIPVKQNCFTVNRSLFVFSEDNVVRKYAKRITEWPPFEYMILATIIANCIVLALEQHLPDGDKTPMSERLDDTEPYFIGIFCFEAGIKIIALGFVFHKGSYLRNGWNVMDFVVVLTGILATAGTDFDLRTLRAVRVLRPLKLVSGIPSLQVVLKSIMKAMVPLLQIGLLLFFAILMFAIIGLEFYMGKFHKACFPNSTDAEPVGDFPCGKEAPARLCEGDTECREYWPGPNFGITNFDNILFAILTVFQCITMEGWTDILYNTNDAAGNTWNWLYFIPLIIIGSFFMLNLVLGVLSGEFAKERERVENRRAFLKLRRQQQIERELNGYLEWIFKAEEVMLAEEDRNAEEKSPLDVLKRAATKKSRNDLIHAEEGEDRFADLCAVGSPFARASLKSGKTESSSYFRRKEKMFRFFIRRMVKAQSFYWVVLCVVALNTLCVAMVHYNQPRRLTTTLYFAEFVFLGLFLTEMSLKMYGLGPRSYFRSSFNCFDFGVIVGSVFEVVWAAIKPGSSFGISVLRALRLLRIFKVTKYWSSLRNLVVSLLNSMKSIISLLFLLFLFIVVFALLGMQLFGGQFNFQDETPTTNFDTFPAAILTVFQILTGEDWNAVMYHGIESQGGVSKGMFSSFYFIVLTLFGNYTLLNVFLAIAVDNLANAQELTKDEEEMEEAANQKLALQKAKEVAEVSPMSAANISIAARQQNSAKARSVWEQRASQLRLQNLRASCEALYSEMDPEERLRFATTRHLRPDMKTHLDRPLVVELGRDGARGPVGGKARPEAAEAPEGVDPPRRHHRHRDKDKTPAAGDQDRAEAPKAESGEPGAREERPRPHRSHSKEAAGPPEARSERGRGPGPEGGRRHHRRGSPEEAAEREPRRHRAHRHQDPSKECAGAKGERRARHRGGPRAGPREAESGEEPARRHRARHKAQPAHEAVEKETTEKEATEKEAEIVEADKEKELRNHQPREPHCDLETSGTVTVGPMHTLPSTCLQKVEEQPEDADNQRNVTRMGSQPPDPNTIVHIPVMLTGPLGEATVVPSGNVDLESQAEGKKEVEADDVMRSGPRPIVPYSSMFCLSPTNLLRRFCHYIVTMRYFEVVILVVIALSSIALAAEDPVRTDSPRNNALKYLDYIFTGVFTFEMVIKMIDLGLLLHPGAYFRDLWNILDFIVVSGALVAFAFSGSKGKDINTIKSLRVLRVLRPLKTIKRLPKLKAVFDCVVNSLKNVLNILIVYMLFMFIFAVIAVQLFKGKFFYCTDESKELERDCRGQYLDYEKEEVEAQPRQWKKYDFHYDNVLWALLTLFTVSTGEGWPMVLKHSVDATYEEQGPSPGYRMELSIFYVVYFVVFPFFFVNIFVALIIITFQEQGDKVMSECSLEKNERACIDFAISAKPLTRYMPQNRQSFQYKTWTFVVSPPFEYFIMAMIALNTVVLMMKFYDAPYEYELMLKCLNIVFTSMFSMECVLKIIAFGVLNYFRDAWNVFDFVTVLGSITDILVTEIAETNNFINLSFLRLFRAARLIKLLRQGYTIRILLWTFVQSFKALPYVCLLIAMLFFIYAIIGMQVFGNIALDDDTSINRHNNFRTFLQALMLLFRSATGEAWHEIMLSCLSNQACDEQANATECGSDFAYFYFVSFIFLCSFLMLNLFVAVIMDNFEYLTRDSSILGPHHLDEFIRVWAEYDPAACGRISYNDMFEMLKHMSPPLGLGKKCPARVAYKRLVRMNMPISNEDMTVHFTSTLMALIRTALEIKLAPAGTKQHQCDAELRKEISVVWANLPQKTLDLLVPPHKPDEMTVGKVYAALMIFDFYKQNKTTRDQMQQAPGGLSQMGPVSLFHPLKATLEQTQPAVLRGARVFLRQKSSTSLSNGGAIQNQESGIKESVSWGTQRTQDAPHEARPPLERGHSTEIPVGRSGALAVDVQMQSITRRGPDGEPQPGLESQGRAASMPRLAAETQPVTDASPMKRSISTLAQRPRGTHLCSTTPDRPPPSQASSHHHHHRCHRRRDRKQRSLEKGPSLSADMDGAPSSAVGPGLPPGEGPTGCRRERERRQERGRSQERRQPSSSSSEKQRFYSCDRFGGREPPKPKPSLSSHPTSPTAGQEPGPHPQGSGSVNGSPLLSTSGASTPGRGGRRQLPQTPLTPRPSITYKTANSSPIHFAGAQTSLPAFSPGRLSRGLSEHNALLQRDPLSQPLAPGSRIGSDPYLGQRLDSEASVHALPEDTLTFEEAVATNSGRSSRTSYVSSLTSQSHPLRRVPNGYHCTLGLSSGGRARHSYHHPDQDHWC

[10] = biological target: T2, Voltage-dependent N-type calcium channel subunit alpha-1B; experiment: Blockade of Cav2.2 channel at 10 uM by fluorescent calcium-influx assay; in short: as §3
Target sequence in this assay (Q00975 whole entry, looked up): as the sequence (Q00975 whole entry) above

hERG (Homo sapiens) = experiment: Blockade of hERG channel at 10 uM by displacement of MK-0499 binding

Cav1.2 (voltage-dependent L-type calcium channel subunit alpha-1C), sequence (Q13936 whole entry): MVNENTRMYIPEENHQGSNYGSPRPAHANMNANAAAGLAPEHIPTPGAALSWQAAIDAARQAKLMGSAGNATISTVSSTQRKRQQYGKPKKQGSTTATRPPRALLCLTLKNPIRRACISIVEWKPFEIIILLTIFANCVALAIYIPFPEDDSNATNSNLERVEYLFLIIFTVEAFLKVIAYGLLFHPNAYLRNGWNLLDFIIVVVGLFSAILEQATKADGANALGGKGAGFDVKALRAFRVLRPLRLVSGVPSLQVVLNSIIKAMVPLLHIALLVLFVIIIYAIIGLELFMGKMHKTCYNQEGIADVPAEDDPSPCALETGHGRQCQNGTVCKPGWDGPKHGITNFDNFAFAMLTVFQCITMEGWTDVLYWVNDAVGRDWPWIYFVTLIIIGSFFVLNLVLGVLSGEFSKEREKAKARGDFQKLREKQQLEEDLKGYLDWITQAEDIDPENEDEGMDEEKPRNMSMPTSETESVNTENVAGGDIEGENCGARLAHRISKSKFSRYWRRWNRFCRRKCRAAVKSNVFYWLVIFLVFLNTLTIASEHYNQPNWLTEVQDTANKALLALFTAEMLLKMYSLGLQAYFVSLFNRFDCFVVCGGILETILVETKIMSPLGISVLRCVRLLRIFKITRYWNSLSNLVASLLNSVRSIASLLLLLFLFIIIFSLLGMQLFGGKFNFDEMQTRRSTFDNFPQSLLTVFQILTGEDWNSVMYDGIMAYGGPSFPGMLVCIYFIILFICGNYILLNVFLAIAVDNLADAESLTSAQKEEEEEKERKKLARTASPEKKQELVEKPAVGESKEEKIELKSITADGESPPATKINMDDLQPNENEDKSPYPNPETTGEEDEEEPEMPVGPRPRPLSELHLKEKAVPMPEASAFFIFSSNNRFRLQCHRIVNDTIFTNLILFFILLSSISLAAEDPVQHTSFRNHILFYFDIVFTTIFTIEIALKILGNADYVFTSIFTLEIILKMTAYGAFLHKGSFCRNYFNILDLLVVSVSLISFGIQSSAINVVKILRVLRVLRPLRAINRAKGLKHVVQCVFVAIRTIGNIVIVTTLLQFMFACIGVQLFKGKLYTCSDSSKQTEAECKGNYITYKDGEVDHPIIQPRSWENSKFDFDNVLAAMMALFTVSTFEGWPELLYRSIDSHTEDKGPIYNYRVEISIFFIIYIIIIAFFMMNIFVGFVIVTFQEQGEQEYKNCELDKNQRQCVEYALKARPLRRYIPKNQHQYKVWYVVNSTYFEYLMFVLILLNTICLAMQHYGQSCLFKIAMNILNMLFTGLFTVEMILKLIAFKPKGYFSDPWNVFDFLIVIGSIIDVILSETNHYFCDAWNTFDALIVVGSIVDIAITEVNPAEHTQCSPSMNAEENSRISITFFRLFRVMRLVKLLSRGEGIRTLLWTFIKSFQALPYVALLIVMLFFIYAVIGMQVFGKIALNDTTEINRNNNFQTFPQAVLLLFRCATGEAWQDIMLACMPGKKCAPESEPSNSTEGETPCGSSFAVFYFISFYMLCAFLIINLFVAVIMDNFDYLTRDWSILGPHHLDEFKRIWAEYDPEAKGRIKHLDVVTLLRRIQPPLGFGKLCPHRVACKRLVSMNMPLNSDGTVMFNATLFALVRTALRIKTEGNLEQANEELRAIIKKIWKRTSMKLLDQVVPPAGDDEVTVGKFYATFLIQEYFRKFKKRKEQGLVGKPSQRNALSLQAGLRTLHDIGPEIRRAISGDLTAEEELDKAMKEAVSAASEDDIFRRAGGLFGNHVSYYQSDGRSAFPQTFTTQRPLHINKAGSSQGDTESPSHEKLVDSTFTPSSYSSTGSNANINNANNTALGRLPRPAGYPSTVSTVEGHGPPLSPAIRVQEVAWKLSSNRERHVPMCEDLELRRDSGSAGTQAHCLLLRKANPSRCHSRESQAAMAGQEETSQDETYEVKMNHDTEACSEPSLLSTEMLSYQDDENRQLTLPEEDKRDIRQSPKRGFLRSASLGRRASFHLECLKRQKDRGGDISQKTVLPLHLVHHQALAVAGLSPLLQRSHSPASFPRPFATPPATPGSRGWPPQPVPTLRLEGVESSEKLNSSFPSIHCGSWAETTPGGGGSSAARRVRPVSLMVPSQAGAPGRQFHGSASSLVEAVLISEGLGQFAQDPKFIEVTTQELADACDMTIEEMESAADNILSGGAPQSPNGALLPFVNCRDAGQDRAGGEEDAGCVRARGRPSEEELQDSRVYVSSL

Q: Which inhibition at 10 µM [1] does the source give for `CC(C)(C)NC(=O)Cn1c(-c2ccc(F)cc2)cc2cc(C(C)(C)C(=O)NC(C)(C)C)ccc21` here?
A: 82%

Q: And the EC50 [2]?
A: > 30000 nM

Q: What does the source list for `CC(C)(C)NC(=O)Cn1c(-c2ccccc2OC(F)(F)F)cc2cc(C(C)(C)C(=O)NC(C)(C)C)ccc21`?
A: AUC (Rattus norvegicus): 0.57 µM·kg·h/mg; remaining at 1 h [3]: 0.04%; remaining at 1 h [4]: 2.5%; half-life [5]: 2.68 h; inhibition at 10 µM [1]: 79%; clearance [6]: 21 mL/min/kg; EC50 [2]: > 30000 nM; bioavailability [7]: 38%

Q: What does the source list for `COc1ccccc1-c1cc2cc(C(C)(C)C(=O)NC(C)(C)C)ccc2n1CC(=O)NC(C)(C)C`?
A: inhibition at 10 µM [1]: 60%; EC50 [2]: 740 nM

Q: Which inhibition at 10 µM [1] does the source give for `CCOC(=O)C(C)(C)c1ccc2c(c1)c([C@H](C)CO)c(-c1cc(C)cc(C)c1)n2C(=O)OC(C)(C)C` here?
A: 40%

Q: And the inhibition at 10 µM [8]?
A: 25%

Q: What about the IC50 [9] of the same compound?
A: 600 nM

Q: What does the source list for `CC(C)(C)NC(=O)Cn1c(C(C)(C)C)cc2cc(C(C)(C)C(=O)NC(C)(C)C)ccc21`?
A: inhibition at 10 µM [1]: 47%; EC50 [2]: 570 nM

Q: With `CC(C)(C)NC(=O)Cn1c(-c2ccccc2)cc2cc(C(C)(C)C(=O)NC(C)(C)C)ccc21` as the compound, how does the inhibition at 10 µM [1] read?
A: 79%

Q: And the EC50 [2]?
A: 1810 nM

Q: For `Cc1cc(C)cc(-c2cc3cc(C(C)(C)C(=O)NC(C)(C)C)ccc3n2CC(=O)NC(C)(C)C)c1`, which inhibition [10] is on record?
A: 98%

Q: What about the inhibition at 10 µM (hERG (Homo sapiens)) of the same compound?
A: 33%

Q: And the inhibition at 10 µM [1]?
A: 78%

Q: What about the EC50 [2] of the same compound?
A: > 30000 nM

Q: And the IC50 [9]?
A: 190 nM

Q: With `CC(C)(C)NC(=O)Cn1c(-c2cc(F)cc(C(F)(F)F)c2)cc2cc(C(C)(C)C(=O)NC(C)(C)C)ccc21` as the compound, how does the inhibition at 10 µM [1] read?
A: 88%

Q: And the EC50 [2]?
A: > 30000 nM

Q: With `Cc1cc(C)cc(-c2cc3cc(C(C)(C)C(=O)NC(C)(C)C)ccc3[nH]2)c1` as the compound, how does the inhibition [10] read?
A: 78%

Q: Which results are given for `CC(C)(C)NC(=O)Cn1c(-c2cc(C(F)(F)F)cc(C(F)(F)F)c2)cc2cc(C(C)(C)C(=O)NC(C)(C)C)ccc21`?
A: inhibition at 10 µM [1]: 61%; EC50 [2]: 10800 nM

Q: Which inhibition [10] does the source give for `Cc1cc(C)cc(-c2cc3cc(C(C)(C)C(=O)NC4CC4)ccc3n2CC(C)O)c1` (stereo not given) here?
A: 89%

Q: And the IC50 [9]?
A: 1150 nM

Q: For `CC(C)(C)NC(=O)Cn1c(-c2ccc(F)cc2F)cc2cc(C(C)(C)C(=O)NC(C)(C)C)ccc21`, which inhibition at 10 µM [1] is on record?
A: 93%

Q: What about the EC50 [2] of the same compound?
A: 940 nM

Q: Which inhibition at 10 µM [1] does the source give for `CC(C)(C)NC(=O)Cn1c(C(=O)NC(C)(C)C)cc2cc(C(C)(C)C(=O)NC(C)(C)C)ccc21` here?
A: 24%

Q: What about the EC50 [2] of the same compound?
A: 6640 nM

Q: For `COCCn1c(-c2cc(C)cc(C)c2)cc2cc(C(C)(C)C(=O)NC(C)(C)C)ccc21`, which inhibition [10] is on record?
A: 99%

Q: And the inhibition at 10 µM [1]?
A: 70%

Q: And the IC50 [9]?
A: 520 nM

Q: For `Cc1cc(C)cc(-c2cc3cc(C(C)(C)C(=O)NC(C)(C)C)ccc3n2Cc2c(C)noc2C)c1`, which inhibition [10] is on record?
A: 99%

Q: And the inhibition at 10 µM (hERG (Homo sapiens))?
A: 65%

Q: And the IC50 [9]?
A: 540 nM

Q: With `CCCN[C@@H](C)c1c(-c2cc(C)cc(C)c2)[nH]c2ccc(C(C)(C)C(=O)N3C4CCC3CC4)cc12` as the compound, how does the inhibition at 10 µM [1] read?
A: 62%

Q: And the inhibition at 10 µM [8]?
A: 44%

Q: What about the IC50 [9] of the same compound?
A: 880 nM

Q: For `Cc1cc(C)cc(-c2cc3cc(C(C)(C)C(=O)N(C)C)ccc3n2CC(C)O)c1` (stereo not given), which inhibition [10] is on record?
A: 89%

Q: What about the inhibition at 10 µM [1] of the same compound?
A: 52%

Q: And the IC50 [9]?
A: 870 nM

Q: Which results are given for `CC(C)(C)NC(=O)C(c1ccccn1)n1ccc2cc(C(C)(C)C(=O)NC(C)(C)C)ccc21` (stereo not given)?
A: inhibition at 10 µM [1]: 64%; EC50 [2]: 600 nM

Q: What does the source list for `Cc1cc(C)cc(-c2cc3cc(C(C)(C)C(=O)NC(C)(C)C)ccc3n2CC(=O)OC(C)(C)C)c1`?
A: inhibition [10]: 91%; inhibition at 10 µM (hERG (Homo sapiens)): 60%; inhibition at 10 µM [1]: 48%; IC50 [9]: 660 nM

Q: With `Cc1cc(C)cc(-c2cc3cc(C(C)(C)C(=O)NC(C)(C)C)ccc3n2C(=O)OC(C)(C)C)c1` as the compound, how does the inhibition [10] read?
A: 59%

Q: Which AUC (Rattus norvegicus) does the source give for `CC(C)(C)NC(=O)Cn1c(-c2cccc(OC(F)(F)F)c2)cc2cc(C(C)(C)C(=O)NC(C)(C)C)ccc21` here?
A: 0.83 µM·kg·h/mg

Q: And the remaining at 1 h [3]?
A: 0.82%

Q: What about the remaining at 1 h [4] of the same compound?
A: 22%

Q: And the half-life [5]?
A: 2.27 h

Q: And the inhibition at 10 µM [1]?
A: 93%

Q: And the clearance [6]?
A: 11 mL/min/kg

Q: What about the EC50 [2] of the same compound?
A: > 30000 nM

Q: What about the bioavailability [7] of the same compound?
A: 26%

Q: Which inhibition [10] does the source give for `Cc1cc(C)cc(-c2cc3cc(C(C)(C)C(=O)NCC(F)(F)F)ccc3n2CC(C)O)c1` (stereo not given) here?
A: 91%

Q: And the IC50 [9]?
A: 1170 nM

Q: With `Cc1cc(C)cc(-c2cc3cc(C(=O)NC(C)(C)C)ccc3n2CC(C)O)c1` (stereo not given) as the compound, how does the inhibition [10] read?
A: 97%

Q: What about the inhibition at 10 µM (hERG (Homo sapiens)) of the same compound?
A: 64%

Q: What about the inhibition at 10 µM [1] of the same compound?
A: 90%

Q: And the IC50 [9]?
A: 680 nM

Q: For `COC(=O)C(C)(C)c1ccc2c(c1)cc(-c1cc(C)cc(C)c1)n2CC(C)O` (stereo not given), which inhibition [10] is on record?
A: 70%

Q: What about the inhibition at 10 µM [1] of the same compound?
A: 64%

Q: Which inhibition [10] does the source give for `Cc1cc(C)cc(-c2cc3cc(C(C)(C)C(=O)NC(C)(C)C)ccc3n2Cc2ccc(Cl)cc2)c1` here?
A: 36%

Q: For `Cc1cc(C)cc(-c2cc3cc(C(C)(C)CO)ccc3n2CC(C)O)c1` (stereo not given), which inhibition [10] is on record?
A: 44%

Q: And the inhibition at 10 µM [1]?
A: 32%

Q: Which results are given for `Cc1cc(C)cc(-c2cc3cc(OC(F)(F)F)ccc3n2CC(C)O)c1` (stereo not given)?
A: inhibition [10]: 36%; inhibition at 10 µM [1]: 43%
